Measurements from ChEMBL document CHEMBL1909618, “Non-steroidal dissociated glucocorticoid agonists: indoles as A-ring mimetics and function-regulating pharmacophores” (Bioorg Med Chem Lett, 2011).
pEC50, pIC50: −log10 of the molar value. Activity calls are given as the source filed them. The calls are words filed in the database; no cut-off is given here.

Tests used:
Glucocorticoid receptor [1] = target: T1, Glucocorticoid receptor (Homo sapiens, UniProt P04150); assay: Transactivation activity of glucocorticoid receptor in HFF assessed as induction of aromatase activity by measuring beta-estradiol activity after 18 to 24 hrs by ELISA; settings: read-out: EC50
T1 sequence (P04150 whole entry): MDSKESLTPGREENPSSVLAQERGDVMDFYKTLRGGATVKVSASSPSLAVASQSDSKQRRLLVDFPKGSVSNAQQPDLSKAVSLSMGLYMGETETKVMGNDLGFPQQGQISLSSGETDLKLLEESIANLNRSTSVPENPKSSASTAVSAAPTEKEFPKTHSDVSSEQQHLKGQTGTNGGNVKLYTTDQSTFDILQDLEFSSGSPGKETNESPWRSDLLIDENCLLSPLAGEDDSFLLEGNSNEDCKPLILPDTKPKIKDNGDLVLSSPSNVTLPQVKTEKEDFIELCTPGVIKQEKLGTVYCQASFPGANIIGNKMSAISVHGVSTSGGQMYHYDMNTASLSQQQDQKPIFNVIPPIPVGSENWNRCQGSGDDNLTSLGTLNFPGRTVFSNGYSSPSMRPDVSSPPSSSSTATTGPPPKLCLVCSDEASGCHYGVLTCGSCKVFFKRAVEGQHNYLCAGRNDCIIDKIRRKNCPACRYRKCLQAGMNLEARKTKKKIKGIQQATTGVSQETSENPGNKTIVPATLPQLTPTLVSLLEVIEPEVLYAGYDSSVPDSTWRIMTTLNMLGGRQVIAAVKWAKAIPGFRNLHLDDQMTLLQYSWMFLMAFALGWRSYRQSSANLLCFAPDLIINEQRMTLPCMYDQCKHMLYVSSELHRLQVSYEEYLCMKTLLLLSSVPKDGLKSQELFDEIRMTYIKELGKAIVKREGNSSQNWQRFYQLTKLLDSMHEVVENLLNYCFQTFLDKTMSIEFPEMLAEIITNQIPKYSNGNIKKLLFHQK

[2] = target: T2, Glucocorticoid receptor (Homo sapiens) (UniProt P04150); assay: Transactivation activity of glucocorticoid receptor in HFF assessed as induction of aromatase activity by measuring beta-estradiol activity after 18 to 24 hrs by ELISA relative to Dexamethasone
T2 sequence (whole entry): T1 sequence (P04150 whole entry)

Glucocorticoid receptor [3] = target: T1, Glucocorticoid receptor; assay: Displacement of tetramethylrhodamine-labeled Dexamethasone from human recombinant glucocorticoid receptor expressed in baculovirus infected insect cells by fluorescence polarization assay
Progesterone receptor = target: T3, Progesterone receptor (Homo sapiens, UniProt P06401); assay: Displacement of tetramethylrhodamine-labeled RU-486 from human recombinant progesterone receptor expressed in baculovirus infected insect cells by fluorescence polarization assay
T3 sequence (P06401 whole entry): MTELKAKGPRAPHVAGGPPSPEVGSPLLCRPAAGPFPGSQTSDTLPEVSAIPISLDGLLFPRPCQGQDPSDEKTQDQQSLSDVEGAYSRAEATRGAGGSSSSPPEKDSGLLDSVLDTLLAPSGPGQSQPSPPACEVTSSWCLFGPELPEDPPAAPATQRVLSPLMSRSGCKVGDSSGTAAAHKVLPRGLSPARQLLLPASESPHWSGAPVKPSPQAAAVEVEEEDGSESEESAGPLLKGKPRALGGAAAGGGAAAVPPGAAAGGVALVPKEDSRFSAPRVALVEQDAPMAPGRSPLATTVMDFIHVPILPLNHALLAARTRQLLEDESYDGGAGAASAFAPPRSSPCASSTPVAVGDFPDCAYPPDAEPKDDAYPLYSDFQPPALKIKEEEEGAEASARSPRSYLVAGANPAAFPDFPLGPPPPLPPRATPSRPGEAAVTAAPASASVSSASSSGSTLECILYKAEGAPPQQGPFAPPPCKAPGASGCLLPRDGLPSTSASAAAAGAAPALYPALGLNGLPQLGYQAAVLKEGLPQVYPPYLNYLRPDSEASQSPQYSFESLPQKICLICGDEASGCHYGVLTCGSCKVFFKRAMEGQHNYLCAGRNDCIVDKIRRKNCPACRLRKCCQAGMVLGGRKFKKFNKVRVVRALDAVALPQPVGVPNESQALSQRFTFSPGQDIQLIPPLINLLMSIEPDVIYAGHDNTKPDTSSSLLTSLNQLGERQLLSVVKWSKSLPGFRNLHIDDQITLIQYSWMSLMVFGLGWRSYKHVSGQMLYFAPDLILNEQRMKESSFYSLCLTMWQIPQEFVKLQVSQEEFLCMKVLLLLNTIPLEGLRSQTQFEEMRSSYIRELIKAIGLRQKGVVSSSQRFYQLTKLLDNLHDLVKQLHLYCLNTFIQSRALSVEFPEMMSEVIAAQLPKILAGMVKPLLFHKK
Method in brief: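 Fluorescence polarization competition assays with recombinant human receptors in lysates of baculovirus-infected insect cells. Reactions contained 1% DMSO and ran 1 h at room temperature.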

[4] = target: T4, Androgen receptor (Homo sapiens) (UniProt P10275); assay: Displacement of [3H]-testosterone from human recombinant androgen receptor expressed in baculovirus infected insect cells at 1100 nM
T4 sequence (whole entry): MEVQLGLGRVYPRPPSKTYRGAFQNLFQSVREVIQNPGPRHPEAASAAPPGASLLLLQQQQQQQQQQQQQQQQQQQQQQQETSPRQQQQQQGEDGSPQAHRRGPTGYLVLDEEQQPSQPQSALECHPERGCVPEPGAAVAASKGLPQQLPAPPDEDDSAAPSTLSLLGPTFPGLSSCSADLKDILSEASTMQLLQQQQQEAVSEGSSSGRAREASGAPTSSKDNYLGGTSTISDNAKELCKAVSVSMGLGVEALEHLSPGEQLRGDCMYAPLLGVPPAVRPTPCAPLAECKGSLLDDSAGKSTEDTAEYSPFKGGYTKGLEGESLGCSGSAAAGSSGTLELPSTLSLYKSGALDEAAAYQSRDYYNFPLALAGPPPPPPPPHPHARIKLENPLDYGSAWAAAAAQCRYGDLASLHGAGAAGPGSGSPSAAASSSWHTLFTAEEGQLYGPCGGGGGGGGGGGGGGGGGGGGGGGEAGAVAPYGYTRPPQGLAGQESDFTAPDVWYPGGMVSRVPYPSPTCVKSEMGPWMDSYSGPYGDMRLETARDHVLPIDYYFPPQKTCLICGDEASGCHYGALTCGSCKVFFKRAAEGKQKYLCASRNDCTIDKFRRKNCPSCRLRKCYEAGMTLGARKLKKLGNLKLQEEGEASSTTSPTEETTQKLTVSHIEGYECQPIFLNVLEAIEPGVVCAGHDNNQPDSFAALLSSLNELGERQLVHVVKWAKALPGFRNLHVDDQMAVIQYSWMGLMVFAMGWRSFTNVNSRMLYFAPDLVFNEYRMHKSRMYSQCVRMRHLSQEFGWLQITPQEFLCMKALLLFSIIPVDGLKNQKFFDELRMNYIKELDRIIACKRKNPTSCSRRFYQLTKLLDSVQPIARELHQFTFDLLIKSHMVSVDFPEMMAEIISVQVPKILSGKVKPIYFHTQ
Method in brief: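 Competition of test compound at a single concentration against 10 nM ³H-testosterone for binding to recombinant human AR in lysates of baculovirus-infected cells. Dihydrotestosterone at 2 µM served as the positive control. Results are expressed as % of control.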

Glucocorticoid receptor [5] = target: T1, Glucocorticoid receptor; assay: Agonist activity at glucocorticoid receptor in HFF assessed as inhibition of IL1-induced IL-6 production after 18 to 24 hrs; format: functional
Mus musculus [6] = assay: Antiinflammatory activity in mouse plasma assessed as inhibition of LPS-induced TNFalpha production at 10 mg/kg, po administered 1 hr before LPS challenge measured after 1 hr; format: functional
Method in brief: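 Mice received compound orally in Cremophor RH 1 h before LPS challenge. Plasma TNF-α was measured 1 h after challenge. n = 8 per group; doses were 3 and 10 mg/kg.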

Mus musculus [7] = assay: Antiarthritic activity in B10.R3 mouse collagen-induced arthritis model assessed as AUC of disease progression inhibition at 30 mg/kg, po qd for 5 weeks; format: functional; settings: B10.R3, 840 h
Method in brief: (§1)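 B10.RIII mice immunized with porcine type II collagen plus complete Freund's adjuvant were enrolled at the first signs of arthritis. They were dosed orally once daily for 5 weeks; vehicle was 30% Cremophor RH. All four paws were scored 1–4 (maximum 16 per animal). Disease-score AUCs from 10 mice per group were compared with vehicle by Mann–Whitney test.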

Mus musculus [8] = assay: Toxicity in B10.R3 mouse collagen-induced arthritis model assessed as change in body weight at 3 mg/kg, po qd for 5 weeks relative to control; format: organism-based; parameters: dose 3 mg/kg, route oral; settings: in vivo, 840 h
Mus musculus [9] = assay: Toxicity in B10.R3 mouse collagen-induced arthritis model assessed as change in body weight at 30 mg/kg, po qd for 5 weeks relative to control; format: organism-based; parameters: dose 30 mg/kg, route oral; settings: in vivo, 840 h
Mus musculus [10] = assay: Toxicity in B10.R3 mouse collagen-induced arthritis model assessed as change in body fat level at 3 mg/kg, po qd for 5 weeks relative to control; format: organism-based; parameters: dose 3 mg/kg, route oral; settings: in vivo, 840 h
Method in brief: (§2)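 Arthritic B10.RIII CIA mice were dosed orally once daily for 5 weeks. At day 35 they were anesthetized with ketamine (50 mg/kg) and xylazine (15 mg/kg). Body fat was assessed by whole-body density scan. Serum triglycerides were measured by enzymatic kit (Wako L-Type TG-H) and free fatty acids by NEFA-C. Results are expressed as % change versus vehicle and compared by t-test.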

Mus musculus [11] = assay: Toxicity in B10.R3 mouse collagen-induced arthritis model assessed as change in body fat level at 30 mg/kg, po qd for 5 weeks relative to control; format: organism-based; parameters: dose 30 mg/kg, route oral; settings: in vivo, 840 h; method in brief: as §2
Mus musculus [12] = assay: Toxicity in B10.R3 mouse collagen-induced arthritis model assessed as change in serum triglyceride level at 3 mg/kg, po qd for 5 weeks relative to control; format: organism-based; parameters: dose 3 mg/kg, route oral; settings: in vivo, 840 h; method in brief: as §2
Mus musculus [13] = assay: Toxicity in B10.R3 mouse collagen-induced arthritis model assessed as change in serum triglyceride level at 30 mg/kg, po qd for 5 weeks relative to control; format: organism-based; parameters: dose 30 mg/kg, route oral; settings: in vivo, 840 h; method in brief: as §2
Mus musculus [14] = assay: Toxicity in B10.R3 mouse collagen-induced arthritis model assessed as change in serum free fatty acids level at 3 mg/kg, po qd for 5 weeks relative to control; format: organism-based; parameters: dose 3 mg/kg, route oral; settings: in vivo, 840 h; method in brief: as §2
Mus musculus [15] = assay: Toxicity in B10.R3 mouse collagen-induced arthritis model assessed as change in serum free fatty acids level at 30 mg/kg, po qd for 5 weeks relative to control; format: organism-based; parameters: dose 30 mg/kg, route oral; settings: in vivo, 840 h; method in brief: as §2
Mus musculus [16] = assay: Toxicity in B10.R3 mouse collagen-induced arthritis model assessed as change in serum insulin level at 3 mg/kg, po qd for 5 weeks by ELISA relative to control; format: organism-based; parameters: dose 3 mg/kg, route oral; settings: in vivo, 840 h
Mus musculus [17] = assay: Toxicity in B10.R3 mouse collagen-induced arthritis model assessed as change in serum insulin level at 30 mg/kg, po qd for 5 weeks by ELISA relative to control; format: organism-based; parameters: dose 30 mg/kg, route oral; settings: in vivo, 840 h
Mus musculus [18] = assay: Antiarthritic activity in B10.R3 mouse collagen-induced arthritis model assessed as AUC of disease progression inhibition at 10 mg/kg, po qd for 5 weeks; format: functional; settings: B10.R3, 840 h; method in brief: as §1
Mus musculus [19] = species on record: Mus musculus; assay: animal or person; settings: B10.R3, po, 840 h, read-out: INH

Row | SMILES | pEC50 (Glucocorticoid receptor [1]) | Efficacy [2] [%] | pIC50 (Glucocorticoid receptor [3]) | pIC50 (Progesterone receptor) | Activity [4] | pIC50 (Glucocorticoid receptor [5]) | inhibition in vivo at 10 mg/kg (Mus musculus [6]) [%] | inhibition in vivo at 30 mg/kg (Mus musculus [7]) [%] | Activity (Mus musculus [8]) [%] | Activity (Mus musculus [9]) [%] | Activity (Mus musculus [10]) [%] | Activity (Mus musculus [11]) [%] | Activity (Mus musculus [12]) [%] | Activity (Mus musculus [13]) [%] | Activity (Mus musculus [14]) [%] | Activity (Mus musculus [15]) [%] | Activity (Mus musculus [16]) [%] | Activity (Mus musculus [17]) [%] | inhibition in vivo at 10 mg/kg (Mus musculus [18]) [%] | inhibition in vivo at 3 mg/kg (Mus musculus [19]) [%]
1 | COc1ccc(F)cc1C(C)(C)CC(O)(Cc1cc2ccccc2[nH]1)C(F)(F)F (racemic) | 7.64 | 93 | 7.66 | 6.54 | inactive | 8.15 | – | – | – | – | – | – | – | – | – | – | – | – | – | –
2 | C[C@]12C=CC(=O)C=C1CC[C@@H]1[C@@H]2[C@@H](O)C[C@@]2(C)[C@H]1CC[C@]2(O)C(=O)CO [PREDNISOLONE] | – | – | – | – | – | – | 84 | 80 | 1.1 | 9 | 36 | 70 | -11 | 55 | 8 | 25 | 37 | 190 | 62 | 42
